Entries after “also recorded” stand apart in the source; their conditions may differ.
Assays:
TRPV1-WT [1] = target: T1, TRPV1-WT (Rattus norvegicus, UniProt O35433); type: cell-based; conditions: Hill fit of dose–response, native lipids
TRPV1-R721A [2] = target: T2, TRPV1-R721A (Rattus norvegicus, UniProt O35433, R721A); type: cell-based; conditions: Hill fit of dose–response, native lipids
TRPV1-WT [3] = target: T1, TRPV1-WT; type: cell-based; conditions: Hill fit of dose–response, 1 µM capsaicin
In short: (§1)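 Rat TRPV1 (WT or R721A) transiently expressed in F-11 cells and used 12–48 h post-transfection. […] Bath was 130 mM NaCl, 10 mM HEPES, 0.2 mM EDTA, pH 7.4, with steps from 0 mV to ±100 mV. Vehicle-subtracted currents were Hill-fitted per patch, normalized to Imax, and pooled (mean, SEM).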

TRPV1-R721A [4] = target: T2, TRPV1-R721A; type: cell-based; conditions: for Hill slope nH, phosphoinositide activation of TRPV1-R721A: Hill fit of dose–response, 1 µM capsaicin
In short: as §1

TRPV1 = conditions: ref Collins and Gordon, 2013; cited from earlier work
[5] = R721A mutation compared with WT

T1 sequence (O35433 whole entry): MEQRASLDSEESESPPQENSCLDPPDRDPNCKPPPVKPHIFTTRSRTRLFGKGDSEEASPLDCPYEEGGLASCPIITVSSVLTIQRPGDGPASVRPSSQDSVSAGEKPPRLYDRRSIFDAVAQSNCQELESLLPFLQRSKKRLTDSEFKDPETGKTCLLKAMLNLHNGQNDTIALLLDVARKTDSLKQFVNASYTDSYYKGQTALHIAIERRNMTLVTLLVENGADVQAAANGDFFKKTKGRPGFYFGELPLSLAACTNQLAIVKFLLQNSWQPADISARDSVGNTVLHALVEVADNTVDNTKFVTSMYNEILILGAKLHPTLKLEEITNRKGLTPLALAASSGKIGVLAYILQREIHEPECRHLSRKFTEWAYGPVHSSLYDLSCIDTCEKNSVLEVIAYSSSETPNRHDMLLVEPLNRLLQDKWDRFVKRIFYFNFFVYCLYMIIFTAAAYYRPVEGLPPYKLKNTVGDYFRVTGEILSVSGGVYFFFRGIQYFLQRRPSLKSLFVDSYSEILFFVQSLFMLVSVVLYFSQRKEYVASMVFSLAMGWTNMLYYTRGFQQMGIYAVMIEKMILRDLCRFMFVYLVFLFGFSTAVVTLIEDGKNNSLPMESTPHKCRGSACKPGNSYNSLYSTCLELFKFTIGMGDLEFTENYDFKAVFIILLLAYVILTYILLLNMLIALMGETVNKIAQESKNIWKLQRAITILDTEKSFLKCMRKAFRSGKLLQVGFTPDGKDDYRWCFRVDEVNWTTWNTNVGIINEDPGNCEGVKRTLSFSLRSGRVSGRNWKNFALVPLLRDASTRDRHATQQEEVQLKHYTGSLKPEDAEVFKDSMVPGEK
T2 sequence (O35433 whole entry R721A): as the sequence (O35433 whole entry) above, with R721A counted along it

SMILES	Hill slope nH, capsaicin activation of TRPV1-WT (TRPV1-WT [1])	Hill slope nH, capsaicin activation of TRPV1-R721A (TRPV1-R721A [2])	Hill slope nH, phosphoinositide activation of TRPV1-WT (TRPV1-WT [3])	Hill slope nH, phosphoinositide activation of TRPV1-R721A (TRPV1-R721A [4])	decrease in the EC50 for activation produced by the R721A mutation (in words) (TRPV1-R721A [4]; [5])	decrease in the EC50 value, TRPV1-R721A versus TRPV1-WT (TRPV1-R721A [4]; [5])	increase in the EC50 value, TRPV1-R721A versus TRPV1-WT (TRPV1-R721A [4]; [5])	K1/2 of activating effects on TRPV1 in the plasma membrane (TRPV1)
COc1cc(CNC(=O)CCCC/C=C/C(C)C)ccc1O [capsaicin]	1	1						
CCCCCCCC(=O)OC[C@H](COP(=O)(O)O[C@H]1[C@H](O)[C@@H](O)[C@H](OP(=O)(O)O)[C@@H](O)[C@H]1O)OC(=O)CCCCCCC [diC8-PI(4)P]			2	2	more than two orders of magnitude; also recorded: over two orders of magnitude	150 fold		
CCCCCCCC(=O)OC[C@H](COP(=O)(O)O[C@@H]1[C@H](O)[C@H](O)[C@@H](OP(=O)(O)O)[C@H](OP(=O)(O)O)[C@H]1O)OC(=O)CCCCCCC [diC8-PI(4,5)P2, phosphoinositide 4,5-bisphosphate]			2	2			1.3 fold	~0.03 mol %

Reference: paper PMC4411251 (The Journal of General Physiology, 2015)
